Consider one compound from ChEMBL document CHEMBL4017489, “Design, Synthesis, and Evaluation of New Selective NM23-H2 Binders as c-MYC Transcription Inhibitors via Disruption of the NM23-H2/G-Quadruplex Interaction” (J Med Chem, 2017).

Series [1] deals with Nucleoside diphosphate kinase B (Homo sapiens, UniProt P22392, D54A). In words: Binding affinity to N-terminal NT-647-NHS labeled NM23-H2 D54A mutant (unknown origin) after 30 mins by MST analysis.
Series [2] deals with SiHa. Nature of the series: Cell cycle arrest in human SiHa cells assessed as accumulation at sub-G1 phase at 2 uM after 48 hrs by propidium iodide staining based flow cytometry relative to control. It is filed as functional. Put shortly: (§1)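 SiHa cells (2.0 × 10^5 per well) plated 24 h, then exposed to 2 μM compound or left untreated for 3, 6, 9, 12, 24, 36 or 48 h. Cells washed in PBS, fixed overnight in ice-cold 70% ethanol, treated with 20 μg/mL RNase A for 30 min at 37 °C, stained with PI, and read by flow cytometry at 488 nm. Phase percentages compared with untreated control; at least three experiments.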
A general note: In flow cytometry, cells or beads pass a laser one at a time.

Series [3] deals with SiHa. Nature of the series: Induction of apoptosis in human SiHa cells assessed as increase in cleaved caspase-3 level after 48 hrs by Western blot analysis. The format is functional, cell-based. An outline of the steps: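 SiHa cells treated with 0, 0.5, 1.0 or 2.0 μM for 48 h and lysed for total protein. Caspase-3, cleaved caspase-3, PARP and cleaved PARP detected by Western blot (30 μg protein, 10% SDS-PAGE, HRP chemiluminescence). Bands quantified by densitometry; at least three experiments.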
(Immunoblotting shows a protein as a band on a membrane.)

Series [4] in a line: Antiproliferative activity against mouse primary mesangial cells at 4 uM up to 100 hrs by real-time cellular activity assay. The format is cell-based. Particulars: primary mesangial cell. Put shortly: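 Impedance-based real-time cell analysis at 37 °C, 5% CO2: 100 μL of 20 000 cells/mL added over medium background, settled 20 min, dosed after 24 h; read every 2 min for 2 h, then every 15 min to end; three repeats.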

Series [5] addresses T1, Nucleoside diphosphate kinase B (Homo sapiens, UniProt P22392). In words: Binding affinity to NM23-H2 (unknown origin) by SPR analysis.
Series [6] concerns SiHa. In words: Effect on NM23-H2 mRNA level in human SiHa cells up to 2 uM after 9 hrs by RT-PCR analysis. The format is functional, cell-based. Put shortly:
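SiHa cells treated with 0, 0.5, 1.0 or 2.0 μM for 9 h. TRIzol RNA (1.5 μg) reverse-transcribed with M-MLV and oligo(dT) for 1 h at 42 °C. Semiquantitative PCR run for 30 cycles (58 °C annealing) and products resolved on 1.5% agarose. Band intensity normalized to β-actin, with untreated sample set at 100%; three repeats.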

For series [7], the system named is SiHa. In words: Cell cycle arrest in human SiHa cells assessed as accumulation at G2/M phase at 2 uM after 6 hrs by propidium iodide staining based flow cytometry (reference value: 39 %). The format is functional. An outline of the steps:
as §1

Series [8] has as its system SiHa. Nature of the series: Cell cycle arrest in human SiHa cells assessed as accumulation at G0/G1 phase at 2 uM after 3 hrs by propidium iodide staining based flow cytometry (reference value: 48%). The format is functional. An outline of the steps:
(§2)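 SiHa cells plated 24 h, treated at 2 μM for 3–48 h; fixed in ice-cold 70% ethanol overnight, RNase A 20 μg/mL 37 °C 30 min, PI-stained, flow cytometry at 488 nm; phase percentages quantified; at least three experiments.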

Series [9] deals with SiHa. In words: Anticlonogenic activity against human SiHa cells up to 0.5 uM after 14 days by crystal violet staining based assay. The format is functional, cell-based. Put shortly:
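Colony formation: SiHa cells and primary cultured mouse mesangial cells exposed to 0.5, 0.25, 0.125, 0.0625 and 0.03125 μM for 14 days, DMSO as negative control; three repeats.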

In series [10] the test system is Mus musculus. In words: Toxicity in BALB/C nude mouse xenografted with human SiHa cells assessed as change in body weight at 2.5 to 5 mg/kg, ip administered daily after 3 weeks. The format is organism-based. The note with it: in vivo, 504 h. An outline of the steps:
(§3)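 SiHa cells implanted in the right armpit of BALB/c nu/nu mice. At approximately 50 mm3, mice randomized (n = 8/group) to vehicle, compound 2.5 or 5.0 mg/kg, or doxorubicin 1.0 mg/kg, given ip daily for 3 weeks. Body weight and signs of pain, distress or discomfort monitored; tumors excised and weighed. Data given as mean ± SEM, t test against vehicle.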
Background: In xenograft studies the graft and the host belong to different species.

Series [11] deals with SiHa. Nature of the series: Cell cycle arrest in human SiHa cells assessed as accumulation at S phase at 2 uM after 6 hrs by propidium iodide staining based flow cytometry (reference value: 13 %). The format is functional. Put shortly:
as §1

Series [12] concerns SiHa. Nature of the series: Antiproliferative activity against human SiHa cells after 48 hrs by MTT assay. It is filed as functional, cell-based.
The test system of series [13] is SiHa. In words: Cell cycle arrest in human SiHa cells assessed as accumulation at G2/M phase at 2 uM after 24 hrs by propidium iodide staining based flow cytometry (reference value: 39 %). The format is functional. An outline of the steps:
as §2

In series [14] the test system is SiHa. Nature of the series: Cell cycle arrest in human SiHa cells assessed as accumulation at sub-G1 phase at 2 uM after 12 hrs by propidium iodide staining based flow cytometry relative to control. It is filed as functional. An outline of the steps: as §1
Series [15] has as its system SiHa. In words: Cell cycle arrest in human SiHa cells assessed as accumulation at S phase at 2 uM after 36 hrs by propidium iodide staining based flow cytometry (reference value: 13 %). It is filed as functional. Put shortly: as §1
Series [16] is described as follows: Binding affinity to 5'-FAM/3'-TAMRA labeled Pu22 c-myc G-quadruplex DNA (unknown origin) assessed as increase in melting temperature at 1 uM by FRET assay.
Series [17] is described as follows: Cell cycle arrest in mouse primary mesangial cells at 2 uM after 9 to 48 hrs by propidium iodide staining based flow cytometry method.
Series [18] concerns Mus musculus. In words: Toxicity in BALB/C nude mouse xenografted with human SiHa cells assessed as discomfort at 2.5 to 5 mg/kg, ip administered daily after 3 weeks. The format is organism-based. Particulars: in vivo, 504 h. Put shortly: as §3
For series [19], the system named is SiHa. Nature of the series: Down regulation of cyclin D1 expression in human SiHa cells at 0.5 to 2 uM after 24 to 48 hrs by Western blot analysis. The format is functional, cell-based. An outline of the steps:
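SiHa cells (2.0 × 10^5) treated with compound at various concentrations for 24 or 48 h, then lysed at 4 °C. Protein measured by BCA; 30 μg run on 10% SDS-PAGE and transferred to nitrocellulose. Membranes blocked in 5% milk, probed with primary antibodies overnight at 4 °C, then HRP secondary for 2 h, and detected by chemiluminescence. Bands quantified by densitometry; at least three experiments.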

The test system of series [20] is SiHa. Nature of the series: Induction of apoptosis in human SiHa cells assessed as necrotic cells at 1 uM after 48 hrs by Annexin V-FITC/propidium iodide based flow cytometric analysis (reference value: 0.3%). The format is functional.
Series [21] addresses T1, Nucleoside diphosphate kinase B. Nature of the series: Binding affinity to N-terminal NT-647-NHS labeled NM23-H2 (unknown origin) after 30 mins by MST analysis. An outline of the steps:
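NM23-H2 N-terminally labeled with RED-NHS dye (20 μM protein, 30 min dark, RT), free dye removed; 200 nM labeled protein with compound from 500 μM, 16 twofold steps, 30 min RT in 50 mM Tris-HCl pH 7.4, 150 mM NaCl, 10 mM MgCl2, 0.05% Tween-20; KD at half-plateau.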

The target of series [22] is Nucleoside diphosphate kinase B (Homo sapiens, UniProt P22392, G113F). In words: Binding affinity to NM23-H2 G113F mutant (unknown origin) by SPR analysis.
Series [23] concerns SiHa. In words: Induction of apoptosis in human SiHa cells assessed as necrotic cells at 2 uM after 48 hrs by Annexin V-FITC/propidium iodide based flow cytometric analysis (reference value: 0.3%). The format is functional.
For series [24], the system named is Mus musculus. Nature of the series: Toxicity in BALB/C nude mouse xenografted with human SiHa cells at 2.5 to 5 mg/kg, ip administered daily after 3 weeks. It is filed as organism-based. Particulars: in vivo, 504 h. An outline of the steps: as §3

Calls of active or inactive are those of the source. The calls are words filed in the database; no cut-off is given here.

T1 sequence (P22392 whole entry): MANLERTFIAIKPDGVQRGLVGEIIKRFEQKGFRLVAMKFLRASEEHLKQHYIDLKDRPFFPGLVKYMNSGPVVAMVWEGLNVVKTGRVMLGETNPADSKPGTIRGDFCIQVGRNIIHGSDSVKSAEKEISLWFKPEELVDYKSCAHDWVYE
Chain of Nucleoside diphosphate kinase B (Homo sapiens, UniProt P22392, G113F) (P22392 whole entry G113F): as the sequence (P22392 whole entry) above, with G113F counted along it
Chain of Nucleoside diphosphate kinase B (Homo sapiens, UniProt P22392, D54A) (P22392 whole entry D54A): as the sequence (P22392 whole entry) above, with D54A counted along it

As for `CN(C)CCCNc1cc2nc3n(c(=O)c2cc1F)CC/C3=C\c1ccc(OCc2ccccc2)cc1O`, the Kd (in general, the concentration at which binding is half-saturated) in series [1] was found to be 4.6 µM; in series [5], 3.1 µM; in series [21] it was 2 µM; in series [22], 15.5 µM. In addition, the Activity in the series on SiHa [2] is 100%; with SiHa [3] it was “Dose-dependent effect”; in series [4] it was “Toxic”; with SiHa [7], 26%; in the series on SiHa [8], 51%; in the series with Mus musculus [10] it was “Non-Toxic”. Further, the Activity is listed as 12% in the series on SiHa [11]; 8% in the series on SiHa [13]; 8% in the series on SiHa [14]; 0% with SiHa [15]; “Non-Toxic” in series [17]; “Non-Toxic” with Mus musculus [18]. Also, the Activity in the series with SiHa [20] was 1.3%; in the series with SiHa [23], 2.2%; in the series on Mus musculus [24], “Non-Toxic”. Also, the outcome (in the series on SiHa [6]; in series [16]) was inactive. Moreover, the outcome with SiHa [9] and in the series on SiHa [19] was Active. In addition, the IC50 (in general, the concentration at which inhibition is half-maximal) in the series on SiHa [12] came out at 1.78 µM.
